Entries after “also recorded” stand apart in the source; their conditions may differ. Read-outs that look alike come from different tables or passages of the source. Ends that are not written are not given here.
How the values were obtained:
[1] = tested on: calmodulin; conditions: ref [27]; cited from earlier work
[2] = tested on: Ca2+-S100P; conditions: ref [25], cited from earlier work
[3] = molecular target: T1, S100A11 (Homo sapiens, UniProt P31949); assay: Far-UV CD difference spectra, peptide with S100A11; assay type: binding; conditions: for fractional helicity upon binding: far-UV CD difference spectra, 10 μM protein, 50 μM peptide, 5 mM calcium; for coil-to-helix transition upon binding: far-UV CD, Ca2+-S100A11
T1 sequence (P31949 1-105): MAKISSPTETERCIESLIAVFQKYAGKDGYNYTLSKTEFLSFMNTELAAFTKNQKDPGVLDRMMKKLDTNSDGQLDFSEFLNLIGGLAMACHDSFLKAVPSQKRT
In short: (§1)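 Recombinant S100 protein expressed in E. coli BL21(DE3), purified by phenyl-Sepharose and Sephadex G-75; S100A10 eluted in 8 M urea and refolded by dialysis. Far-UV CD recorded 250–200 nm on 10 μM protein plus 50 μM peptide in binding buffer with 5 mM calcium. Difference spectrum: complex minus free peptide minus free protein, converted to mean residue ellipticity assuming saturated sites. Fraction helicity derived from [Θ]222 against temperature-dependent coil and helix reference values.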

[4] = tested on: sixteen members of S100 protein family; assay: Screen of peptides against S100 family; assay type: binding, human; conditions: S100 proteins other than the partners found (S100A6, S100A10, S100A11)
[5] = molecular target: T2, S100A10 (Homo sapiens, UniProt P60903); assay: ITC of AnII binding to S100A10
T2 sequence (P60903 whole entry): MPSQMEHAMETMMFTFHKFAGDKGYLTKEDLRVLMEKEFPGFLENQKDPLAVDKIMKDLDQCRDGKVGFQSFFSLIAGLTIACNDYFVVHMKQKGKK
In short: (§2)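 Isothermal titration calorimetry in 20 mM Tris, 0.2 mM EDTA, 1 mM TCEP, pH 7.5. S100A10 was run with 5 mM calcium or without calcium; Ca2+-S100A11 was run with or without 100 mM NaCl. Protein and peptide were co-dialysed at 4°C. Screens injected 2 μL of about 0.75 mM peptide into about 20–25 μM protein at 10 and 25°C, continuing to saturation when heat appeared. Integrated heats were fit to two sequential sites per dimer, over five temperatures. ΔCp was taken from the slope of ΔHcal against temperature.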

[6] = tested on: S100A11; conditions: cited from earlier work
[7] = Analytical equilibrium ultracentrifugation; assay type: physicochemical; conditions: 4°C, 35,000 rpm, 20 mM Tris, 1 mM TCEP, 0.2 mM EDTA, pH 7.5, absence or presence of 5 mM calcium; single species fit
In short: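 Peptides were N-terminally acetylated; AnII carried an added C-terminal Tyr. Concentrations came from ε280 of 5,500 (AnI) and 1,490 (AnII) M−1 cm−1. Radial distributions were fitted to a single-species equilibrium equation using partial specific volumes of 0.748 (AnI) and 0.745 (AnII) cm3/g.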

[8] = Far-UV CD of free peptides; assay type: physicochemical; conditions: TFE up to 60%, with or without calcium
In short: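 Peptides were run at […] in 20 mM Tris, 3 mM DTT, 0.2 mM EDTA, pH 7.5, without or with 5 mM calcium. TFE was added up to 60% final. Buffer-corrected ellipticity was converted to mean residue ellipticity. Fraction helicity was taken from [Θ]222 against temperature-dependent fully coiled and fully helical reference values.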

[9] = molecular target: T1, S100A11; assay: ITC of AnII binding to Ca2+-S100A11
In short: as §2

[10] = molecular target: T2, S100A10; assay: Far-UV CD difference spectra, AnII with S100A10; assay type: binding
In short: as §1

[11] = tested on: S100A10; conditions: literature; ref [15]; cited from earlier work
[12] = tested on: S100A6-Y84S; assay: Far-UV CD difference spectra, AnI with S100A6-Y84S; assay type: binding, human; conditions: 5 mM calcium
In short: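 Spectra of 10 μM protein with 50 μM AnI in 5 mM calcium binding buffer were recorded at 250–200 nm. The difference spectrum was complex minus free peptide minus free protein, converted to mean residue ellipticity assuming saturated sites.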

[13] = tested on: S100 protein family members (S100A1-S100A13, S100B, S100P, S100Z); assay: Trp fluorescence screen of AnI against other S100 proteins; assay type: binding, human; conditions: any S100 protein other than S100A11 and S100A6; protein:peptide ratio up to 5:1
In short: (§3)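 This screen used a thermostated cell, 295 nm excitation, and emission scanned over 305–400 nm. Concentrated protein in assay buffer was added stepwise to 2 μM AnI, up to 10 μM protein (5:1). For Trp-containing S100A1, A3, A8, A9 and A13, AnI was instead added to 2 μM protein up to 5:1 peptide:protein, and protein-only spectra were subtracted.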

[14] = tested on: calmodulin; assay: Trp fluorescence screen of AnI against calmodulin; assay type: binding; conditions: protein:peptide ratio up to 5:1
In short: as §3

[15] = Trp fluorescence emission of free AnI; assay type: physicochemical; conditions: free AnI in solution, excitation 295 nm, emission 305-400 nm, pH 7.5
[16] = molecular target: T3, S100A6 (Homo sapiens, UniProt P06703); assay: ITC of AnI binding to Ca2+-S100A6; conditions: different temperatures, relative to free energy of binding
In short: (§4)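 VP-ITC in 20 mM Tris, 0.2 mM EDTA, 1 mM TCEP, pH 7.5 with 5 mM calcium. Protein and peptide were co-dialysed with three buffer changes at 4°C. Because of its limited solubility, the AnI peptide was placed in the cell and the S100 protein titrated from the syringe. Runs were done at five temperatures (15–35°C). Integrated injection heats were fitted to a two identical non-interacting sites per dimer model.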

[17] = molecular target: T3, S100A6; assay: Trp fluorescence titration of AnI with S100A6; assay type: binding
[18] = molecular target: T1, S100A11; assay: Trp fluorescence titration of AnI with S100A11; assay type: binding
In short: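 Intrinsic Trp emission of 2 μM peptide, excited at 295 nm and read at 305–400 nm. Protein was added stepwise in 1.2 μM increments to 10 μM, a final 5:1 protein:peptide ratio. Emission intensity and maximum were followed. Kd came from fitting the intensity change against protein concentration to a model with two identical sites per dimer.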

[19] = molecular target: T3, S100A6; assay: Far-UV CD difference spectra, AnI with S100A6; assay type: binding
[20] = tested on: S100A6 variants (Y73F, Y84S, Y73F/Y84S); assay: Binding affinity of AnI for substituted S100A6 variants; set-up: species or system human; conditions: data not shown
[21] = molecular target: T1, S100A11; assay: ITC of AnI binding to Ca2+-S100A11
In short: as §4

[22] = ITC screen and calcium dependence
[23] = slope of ΔHcal vs temperature, ITC at 5 temperatures
[24] = literature, AnII labeled with Prodan in that study, ref [15]
[25] = 5 mM calcium, pH 7.5, excitation 295 nm

melittin: peptide with the ability to bind both S100P and calmodulin
binding [1]: has the ability to bind both S100P ([25]) and calmodulin
ΔCp ([2]; melittin binding to Ca2+-S100P): −2.5±0.5 kJ/(mol·K)
binding [2]: has the ability to bind both S100P

Ac-STVHEILSKLSLEGY [AnII]
fractional helicity upon binding [3]: 0.57
coil-to-helix transition upon binding [3]: undergo a coil-to-helix transition upon binding
binding to the other S100 proteins [4]: bind to only these S100 proteins and not the others
effect of calcium on ITC binding ([5]; 5 mM calcium compared with absence of calcium): very similar to the data obtained in the absence of calcium
binding [5, 22]: the binding is independent of calcium; also recorded: AnII has been found to bind S100A10
enthalpy of binding (sign/size) ([5]; ITC, total enthalpy from both binding sites, entire temperature range): large and negative; also recorded: exothermic
ΔCp,exp [5, 23]: −2.4±0.3 kJ/(mol·K)
binding ([6]; NMR spectroscopy, ref [16]): AnII can interact with Ca^2+-S100A11
binding [6, 24]: S100A11 binds AnI but not AnII
molecular mass in solution (oligomeric state) [7]: 1.9 ± 0.16 kDa
secondary structure in TFE [8]: far-UV CD spectra characteristic of helices
effect of ionic strength on thermodynamics of binding ([9]; 100 mM NaCl): did not have any effect on the thermodynamics of binding
enthalpy of binding (sign/size) ([9]; ITC): endothermic but small relative to the Gibbs energy of binding
binding [9, 22]: this binding to S100A11 is also modulated by calcium; also recorded: AnII has been found to bind S100A10 and Ca^2+-S100A11
ΔCp,exp [9, 23]: −1.1±0.2 kJ/(mol·K)
helicity when bound ([10]; compared to AnII bound to S100A11): AnII becomes more helical when bound to S100A10 compared to when it is bound to S100A11
coil-to-helix transition upon binding ([10]; far-UV CD, S100A10): undergo a coil-to-helix transition upon binding
binding [11]: S100A10 binds AnII but not AnI

Ac-AMVSEFLKQAWFIE [AnI]
fractional helicity upon binding [3]: 0.59
coil-to-helix transition upon binding [3]: undergo a coil-to-helix transition upon binding
far-UV CD difference spectrum [12]: the difference spectrum for the Y84S variant has a similar spectrum to that of the wild type
binding to the other S100 proteins [4]: bind to only these S100 proteins and not the others
change in Trp fluorescence (emission maximum or intensity) in screen [13]: did not show changes in Trp fluorescence
change in Trp fluorescence / binding in screen [14]: did not show changes in Trp fluorescence; also recorded: Neither peptide was found to bind to calmodulin
fluorescence emission maximum wavelength of free AnI [15]: approximately 359 nm
binding [6, 24]: S100A11 binds AnI but not AnII
molecular mass in solution (oligomeric state) [7]: 1.9 ± 0.07 kDa
enthalpy of binding (sign/size) [16]: either negative or positive but small relative to the free energy of binding
secondary structure in TFE [8]: far-UV CD spectra characteristic of helices
fluorescence emission maximum wavelength of AnI upon addition of Ca2+-S100A6 [17, 25]: 352 nm
change in Trp fluorescence without calcium ([17]; S100A6 in the absence of calcium): No changes in Trp-fluorescence
binding ([17]; Trp fluorescence screen, Ca2+-S100A6): AnI has been found to bind Ca^2+-S100A6
Kd [18]: 5 ± 1 µM
fluorescence emission maximum wavelength of AnI in presence of Ca2+-S100A11 [18, 25]: 350 nm
change in Trp emission spectra without calcium ([18]; S100A11 in the absence of calcium): very little change in the emission spectra
binding ([18]; Trp fluorescence screen, Ca2+-S100A11): AnI has been found to bind Ca^2+-S100A6 and Ca^2+-S100A11
far-UV CD difference spectrum ([19]; AnI with Ca2+-S100A6 wild type, 10 μM protein, 50 μM AnI, 5 mM calcium): A noted lower elipticity
coil-to-helix transition upon binding ([19]; far-UV CD, Ca2+-S100A6): undergo a coil-to-helix transition upon binding
effect of S100A6 substitutions on binding affinity [20]: the substitutions do not have a significant effect on the binding affinity
Kd [21]: 5 ± 2 µM
temperature dependence of dissociation constant ([21]; ITC, 15-35°C): does not depend significantly on temperature
enthalpy of binding ΔHcal at 15°C ([21]; ITC, 15°C, 5 mM calcium): -0.96 kcal/mol
enthalpy of binding ΔHcal at 35°C ([21]; ITC, 35°C, 5 mM calcium): -7.17 kcal/mol
free energy of binding ΔG=−RTln(Kd) ([21]; per binding site, from ITC Kd): ≈ 30 kJ/mol; also recorded: ≈ 26 kJ/mol
ΔCp,exp ([21]; slope of ΔHcal vs temperature, ITC 15-35°C, 5 mM calcium): −1.3±0.2 kJ/(mol·K)
binding [11]: S100A10 binds AnII but not AnI

Reference: publication PMC2671235 (Biochemistry, 2009)
